According to paper PMC5953009 (Chemical Science, 2015):
Values after ≈ are worked out from the molar mass of the structure shown. Like-named read-outs stand apart in the source and are kept apart here. Marks after values point to notes of the source that are not given here.

Assays:
[1] = test system: Pseudomonas aeruginosa strain PAO1 biofilms; assay: Dispersal of already established biofilms; format: cell-based; settings: 24 h
In short: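 PAO1 inoculum (LB overnight, washed, OD600 1) grown as biofilm 24 h at 37 °C, static, without compound, in 0.25% nutrient broth. Wells washed twice, then 0.25% broth with sterile-filtered test compound added (50 μM or stated concentration). After a further 24 h at 37 °C static, wells washed twice and stained 2.5–3 h with 0.5 mM WST-8/20 μM phenazine ethosulfate. A450 read; value is concentration giving complete dispersal.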

[2] = test system: Pseudomonas aeruginosa strain PAO1 biofilms; assay: Biofilm inhibition; format: cell-based; settings: 24 h growth, WST-8; compound alone
In short: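 PAO1 grown overnight in LB at 37 °C with 180 rpm shaking, washed in 0.25% (w/v) nutrient broth and normalised to OD600 1. Inoculated into 0.25% nutrient broth no. 2 containing sterile-filtered test compound at varied concentrations. Incubated 24–25 h at 37 °C, static, humid. Wells washed twice with water, stained 2.5–3 h at 37 °C with 0.5 mM WST-8 plus 20 μM phenazine ethosulfate in 0.25% broth. Supernatant A450 read.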

[3] = test system: Pseudomonas aeruginosa PAO1; settings: cited from earlier work
[4] = test system: Pseudomonas aeruginosa strain PAO1; assay: Bacterial cell viability in the supernatant of the biofilm inhibition assay; format: cell-based; settings: CFU counts in the biofilm supernatant and growth test in full medium
LecA = target: T1, LecA (Pseudomonas aeruginosa, UniProt Q05097); assay: Isothermal titration calorimetry; format: binding
T1 sequence (Q05097 1-122): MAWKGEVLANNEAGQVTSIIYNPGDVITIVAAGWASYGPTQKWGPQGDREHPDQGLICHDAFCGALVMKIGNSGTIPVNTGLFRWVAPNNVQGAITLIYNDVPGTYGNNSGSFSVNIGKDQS

LecB = LecB (Pseudomonas aeruginosa, UniProt Q9HYN5); assay: Isothermal titration calorimetry; format: binding
Chain of LecB (Q9HYN5 2-115 limits assumed): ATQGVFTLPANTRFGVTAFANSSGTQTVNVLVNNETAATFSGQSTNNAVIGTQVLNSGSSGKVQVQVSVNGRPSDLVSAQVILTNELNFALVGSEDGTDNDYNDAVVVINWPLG

[5] = test system: Pseudomonas aeruginosa PAO1; assay: Broth microdilution method; format: cell-based; settings: standard 2-fold dilution assay, full LB medium
In short: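 Broth microdilution: 64 μM compound stocks in LB, sterile-filtered, diluted serially 1/2 in LB. PAO1 grown overnight in LB (37 °C, 180 rpm), diluted to OD600 0.022; 4 μL added to 150 μL sample (~5 × 10^5 CFU). Sterility, growth and polymyxin B (from 64 μg mL−1) controls. Incubated ~18 h at 37 °C, static. MTT (1 mg mL−1) added, 10 min RT. MIC = lowest concentration without visible growth by eye.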

[6] = ITC, 20 mM Tris, 100 mM NaCl, 100 μM CaCl2, pH 7.5, 25 °C
[7] = ITC, 20 mM Tris, 100 mM NaCl, 100 μM CaCl2, pH 7.5, 25 °C, average of two runs

Molecule: NC[C@H]1O[C@H](O[C@H]2[C@H](O)[C@@H](O[C@H]3O[C@H](CO)[C@@H](O)[C@H](N)[C@H]3O)[C@H](N)C[C@@H]2N)[C@H](N)C[C@@H]1O [Tobramycin]
- Dispersal of already established biofilms ([1]; compound at 4 μM): 100% dispersal @ 4 μM
- MBIC (minimal biofilm inhibitory concentration) [2]: 0.5 µM
- MIC (minimal inhibitory concentration) [3]: 1 μg mL^–1 ^g
- MBC (minimal bactericidal concentration under biofilm forming conditions) [4]: 0.5 µM (≈ 0.234 µg/mL)
- MBC (minimal bactericidal concentration under biofilm forming conditions) ([4]; listed as tobramycin): bactericidal antibiofilm effect

Molecule: Polymyxin B
- Dispersal of already established biofilms ([1]; compound at 10 μM): ∼70% dispersal @ 10 μM
- MIC (minimal inhibitory concentration) ([3]; full medium): 2 μg mL^–1 ^f

Molecule: O=[N+]([O-])c1ccc(O[C@@H]2O[C@H](CO)[C@H](O)[C@H](O)[C@H]2O)cc1 [NPG, 4-nitrophenyl-β-D-galactopyranoside]
- ΔH (LecA; [6]): –10.6 ± 0.45 kcal mol^–1
- –TΔS (LecA; [6]): 4.0 kcal mol^–1
- n (stoichiometry of the binding) (LecA; [7]): 0.91 ± 0.03
- r.p./nGal (relative potency per galactoside) (LecA; KD(GalAG0 or GalBG0)/KD(ligand)/nGal): 0.2

Molecule: CC(=O)N[C@H]1C(O)O[C@H](CO)[C@@H](O[C@@H]2O[C@@H](C)[C@@H](O)[C@@H](O)[C@@H]2O)[C@@H]1O[C@@H]1O[C@H](CO)[C@H](O)[C@H](O)[C@H]1O (stereo partly shown) [Le^a, Lewis^a trisaccharide]
- Kd (LecB; [6]): 213 ± 2 nM
- ΔG (LecB; [6]): –9.10 ± 0.02 kcal mol^–1
- ΔH (LecB; [6]): –8.35 ± 0.02 kcal mol^–1
- –TΔS (LecB; [6]): –0.74 ± 0.002 kcal mol^–1
- n (stoichiometry of the binding) (LecB; [7]): 1.08 ± 0.01
- r.p./nsugar (relative potency per fucoside) (LecB; KD(FucOCH3)/KD(ligand)/nFuc): 2

Molecule: (Ac-KKL)4(KFCxKI)2KHI [AcG2xK]
- Dispersal of already established biofilms ([1]; compound at 50 μM): 100% dispersal
- MIC (minimal inhibitory concentration) [5]: >64 µM
